Legend:
[1] = folding enthalpy; higher = less favourable; fluorescence melt of hairpins on a sequencing array, two-state fit; conditions: sodium 0.088 M
Outline: (§1)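 To match UV melts, fitted temperatures were raised by 9.35 °C. These fits were bootstrapped two-state models that gave melting temperature and folding enthalpy, combined by inverse variance over four replicates. The input was normalised Cy3 fluorescence of library hairpins with annealed Cy3 and quencher oligos on a sequenced MiSeq flow cell, imaged in 50 mM Na-HEPES pH 8.0, 25 mM NaCl in 2.5 °C steps up to 60 °C.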

[2] = melting temperature; fluorescence melt of hairpins on a sequencing array, two-state fit, raised by 9.35 °C to match UV melts; conditions: sodium 0.088 M
Outline: as §1

Row | Sequence | folding enthalpy [1] | Tm [2]
1 | GCGGAGTACCGC ((((....)))) | -24.2 kcal/mol | 55.9 °C
2 | GCGGATCGCCGC ((((....)))) | -19.9 kcal/mol | 55.6 °C
3 | GCGGATGCCGC ((((...)))) | -10.5 kcal/mol | 58.8 °C
4 | GCGGATGGAAACACCCGC ((((.((....)).)))) | -42.9 kcal/mol | 53 °C
5 | GCGGATGGAAACATTCGC (((.(((....))).))) | -43.5 kcal/mol | 55.1 °C
6 | GCGGATTCGAAAGAACGC (((..(((....)))))) | -27.2 kcal/mol | 45.1 °C
7 | GCGGATTGCCGC ((((....)))) | -11.3 kcal/mol | 53.7 °C
8 | GCGGCAAGCCGC ((((....)))) | -28.3 kcal/mol | 68.1 °C
9 | GCGGCAGGAAACTACCGC ((((.((....)).)))) | -41.2 kcal/mol | 53.1 °C
10 | GCGGCAGGAAACTGTCGC (((.(((....))).))) | -38.1 kcal/mol | 67.3 °C
11 | GCGGCCCCCCGC ((((....)))) | -23.8 kcal/mol | 55 °C
12 | GCGGCCGGAAACGACCGC ((((.((....)).)))) | -34.9 kcal/mol | 67.2 °C
13 | GCGGCCTCCGC ((((...)))) | -17.7 kcal/mol | 61.8 °C
14 | GCGGCCTCGAAAGAGCGC (((..(((....)))))) | -25.6 kcal/mol | 52.7 °C
15 | GCGGCGACGAAAGTCCGC (((..(((....)))))) | -17.8 kcal/mol | 55.6 °C
16 | GCGGCGCCCGC ((((...)))) | -15.9 kcal/mol | 60.9 °C
17 | GCGGCTGACCGC ((((....)))) | -24.3 kcal/mol | 58.1 °C
18 | GCGGCTGCGAAAGCACGC (((..(((....)))))) | -16.6 kcal/mol | 57.9 °C
19 | GCGGCTTCCCGC ((((....)))) | -26.3 kcal/mol | 58.2 °C
20 | GCGGCTTCGAAAGAACGC (((..(((....)))))) | -21.4 kcal/mol | 44.6 °C
21 | GCGGGAAACCGC ((((....)))) | -22.9 kcal/mol | 67.3 °C
22 | GCGGGAAGCCGC ((((....)))) | -18.4 kcal/mol | 61.6 °C
23 | GCGGGAATCCGC ((((....)))) | -27.9 kcal/mol | 68.3 °C
24 | GCGGGACCCGC ((((...)))) | -24.5 kcal/mol | 55.9 °C
25 | GCGGGACGAAAGTCCGC (((.(((....)))))) | -23.1 kcal/mol | 69.2 °C

Row | Sequence | folding enthalpy [1] | Tm [2]
26 | GCGGGAGCCGC ((((...)))) | -9.67 kcal/mol | 54.9 °C
27 | GCGGGAGGAAACTTCCGC ((((.((....)).)))) | -40.1 kcal/mol | 58.6 °C
28 | GCGGGCACGAAAGTGCGC (((..(((....)))))) | -10.2 kcal/mol | 52.5 °C
29 | GCGGGCCCCGC ((((...)))) | -22.2 kcal/mol | 62.2 °C
30 | GCGGGCGAAAGCCAACGC ((((((....)))..))) | -22.4 kcal/mol | 65.3 °C
31 | GCGGGCGAAAGCCACCGC ((((((....)))..))) | -17.4 kcal/mol | 59.2 °C
32 | GCGGGCGAAAGCCCACGC ((((((....)))..))) | -14 kcal/mol | 65.5 °C
33 | GCGGGCGAAAGCCCTCGC ((((((....)))..))) | -13.1 kcal/mol | 50 °C
34 | GCGGGCGAAAGCCTACGC ((((((....)))..))) | -18.8 kcal/mol | 61.5 °C
35 | GCGGGCGCCGC ((((...)))) | -9.79 kcal/mol | 60.6 °C
36 | GCGGGCTCCCGC ((((....)))) | -23.8 kcal/mol | 66 °C
37 | GCGGGCTGCCGC ((((....)))) | -19.5 kcal/mol | 60.9 °C
38 | GCGGGGCGAAAGCCGTGC ((..(((....)))..)) | -27.3 kcal/mol | 62.5 °C
39 | GCGGGGCGAAAGCCTGGC ((..(((....)))..)) | -19.2 kcal/mol | 57.8 °C
40 | GCGGGGCGAAAGCGCGGC ((.(.((....)).).)) | -27.6 kcal/mol | 62.5 °C
41 | GCGGGGCGAAAGCTACGC (((..((....))..))) | -27.3 kcal/mol | 68.6 °C
42 | GCGGGGCGAAAGCTCTGC ((.(.((....)).).)) | -21.9 kcal/mol | 61.9 °C
43 | GCGGGGGCCCGC ((((....)))) | -38.8 kcal/mol | 56 °C
44 | GCGGGGGGAAACCTCCGC ((((.((....)).)))) | -40.9 kcal/mol | 66.7 °C
45 | GCGGGGTCCGC ((((...)))) | -28.7 kcal/mol | 55.5 °C
46 | GCGGGTCCCGC ((((...)))) | -28.1 kcal/mol | 56.4 °C
47 | GCGGGTGCCGC ((((...)))) | -23.3 kcal/mol | 55.9 °C
48 | GCGGGTGGAAACATCCGC ((((.((....)).)))) | -43 kcal/mol | 64 °C
49 | GCGGGTTTCCGC ((((....)))) | -28.2 kcal/mol | 59.2 °C
50 | GCGGTACCCGC ((((...)))) | -18.7 kcal/mol | 63.3 °C

Row | Sequence | folding enthalpy [1] | Tm [2]
51 | GCGGTAGCCCGC ((((....)))) | -12.3 kcal/mol | 62 °C
52 | GCGGTAGGAAACTATCGC (((.(((....))).))) | -37.9 kcal/mol | 53.7 °C
53 | GCGGTCAGCCGC ((((....)))) | -27.7 kcal/mol | 57.4 °C
54 | GCGGTCGAAAGACATCGC ((((((....)))..))) | -20.7 kcal/mol | 49.1 °C
55 | GCGGTCGAAAGACGCGC ((((((....))).))) | -30.8 kcal/mol | 65.6 °C
56 | GCGGTCGAAAGACGGCGC ((((((....)))..))) | -31.3 kcal/mol | 63.9 °C
57 | GCGGTCGAAAGACGTCGC ((((((....)))..))) | -23.7 kcal/mol | 50.5 °C
58 | GCGGTCGAAAGACTCGC ((((((....))).))) | -29 kcal/mol | 54.6 °C
59 | GCGGTCGAAAGACTTCGC ((((((....)))..))) | -21.6 kcal/mol | 47.6 °C
60 | GCGGTCGGAAACGGCTGC ((.(.((....)).).)) | -36.8 kcal/mol | 53.4 °C
61 | GCGGTCTCCCGC ((((....)))) | -33.4 kcal/mol | 55.5 °C
62 | GCGGTGCCCGC ((((...)))) | -19.3 kcal/mol | 55.5 °C
63 | GCGGTGCGAAAGCAATGC ((..(((....)))..)) | -29.2 kcal/mol | 59 °C
64 | GCGGTGCGAAAGCCCAGC ((.(.((....)).).)) | -21.6 kcal/mol | 54.2 °C
65 | GCGGTGCGAAAGCTCGGC ((.(.((....)).).)) | -19.1 kcal/mol | 51 °C
66 | GCGGTGGCCCGC ((((....)))) | -16.3 kcal/mol | 61 °C
67 | GCGGTGGCGAAAGCCCGC (((..(((....)))))) | -23.3 kcal/mol | 66.9 °C
68 | GCGGTGGGAAACCGTCGC (((..((....))..))) | -14.3 kcal/mol | 55.5 °C
69 | GCGGTGGGCCGC ((((....)))) | -13.9 kcal/mol | 65.8 °C
70 | GCGGTTCCGAAAGGACGC (((..(((....)))))) | -25 kcal/mol | 51.7 °C
71 | GCGGTTCGCCGC ((((....)))) | -23.3 kcal/mol | 64.5 °C
72 | GCGGTTGCCCGC ((((....)))) | -14.9 kcal/mol | 62 °C
73 | GCGGTTGGAAACAGCTGC ((.(.((....)).).)) | -25.9 kcal/mol | 52.3 °C
74 | GCGGTTGGAAACAGTCGC (((..((....))..))) | -25.3 kcal/mol | 44.2 °C
75 | GCGGTTGGAAACGACCGC (((((.(....).))))) | -48.8 kcal/mol | 62.9 °C

Row | Sequence | folding enthalpy [1] | Tm [2]
76 | GCGTAAACGAAAGTTCGC (((..(((....)))))) | -33.7 kcal/mol | 48.2 °C
77 | GCGTAACGAAAGTTCGC (((.(((....)))))) | -36.1 kcal/mol | 55.9 °C
78 | GCGTAACGAAAGTTGCGC (((.(((....))).))) | -53 kcal/mol | 63 °C
79 | GCGTAAGAACGC ((((....)))) | -15.8 kcal/mol | 49.5 °C
80 | GCGTAATCGAAAGATCGC (((..(((....)))))) | -25.1 kcal/mol | 45.6 °C
81 | GCGTACAACGC ((((...)))) | -22.4 kcal/mol | 55.6 °C
82 | GCGTACACACGC ((((....)))) | -23.9 kcal/mol | 51.4 °C
83 | GCGTACCCGAAAGGGCGC (((..(((....)))))) | -22.1 kcal/mol | 56.4 °C
84 | GCGTACCGAAAGGTCGC (((.(((....)))))) | -36.5 kcal/mol | 63.5 °C
85 | GCGTACCGACGC ((((....)))) | -22.5 kcal/mol | 50.9 °C
86 | GCGTACGAAAGTAAGCGC ((((((....)))..))) | -30.9 kcal/mol | 56.8 °C
87 | GCGTACGAAAGTAATCGC ((((((....)))..))) | -23.6 kcal/mol | 44.1 °C
88 | GCGTACGAAAGTAGCGC ((((((....))).))) | -31.1 kcal/mol | 68.8 °C
89 | GCGTACGAAAGTATACGC ((((((....)))..))) | -34 kcal/mol | 51.4 °C
90 | GCGTACGAAAGTATCCGC ((((((....)))..))) | -23.5 kcal/mol | 38.6 °C
91 | GCGTACGAAAGTATGCGC ((((((....)))..))) | -37.5 kcal/mol | 58.4 °C
92 | GCGTACGGAAACATACGC (((((.(....).))))) | -33.8 kcal/mol | 46.8 °C
93 | GCGTACTGACGC ((((....)))) | -21.9 kcal/mol | 52.4 °C
94 | GCGTAGCGAAAGCCGCGC (((..((....))..))) | -16.2 kcal/mol | 61.6 °C
95 | GCGTAGCGAAAGCTCGC (((.(((....)))))) | -16.4 kcal/mol | 63.3 °C
96 | GCGTAGCGAAAGCTCGGC ((..(((....)))..)) | -7.84 kcal/mol | 39.9 °C
97 | GCGTAGGGAAACTTGCGC (((.(.(....).).))) | -28.5 kcal/mol | 42.3 °C

Reference: the array DNA melting data of Ke et al. (doi:10.1101/2024.01.08.574731)
